Assay outcomes deposited in PubChem by Johns Hopkins Ion Channel Center.
The list is not random: actives were taken first. Their share in the collection is about 2.3%.
TRPC4 agonist – activators of mouse TRPC4 channel | Q9QUQ5 | HEK293 TRPC4beta/mu-opioid, Fluo4 calcium fluorescence; stronger effect = higher value | B-score at 10 µM | 310,000 tested, 0.49% active | AID 2237;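 active = B-score above 5 SD of library B-scores, and initial fluorescence ratio not above library mean plus 5 SD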;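 also: positive B-score marks a calcium rise read as TRPC4 activation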
Target sequence (Q9QUQ5 whole entry, looked up): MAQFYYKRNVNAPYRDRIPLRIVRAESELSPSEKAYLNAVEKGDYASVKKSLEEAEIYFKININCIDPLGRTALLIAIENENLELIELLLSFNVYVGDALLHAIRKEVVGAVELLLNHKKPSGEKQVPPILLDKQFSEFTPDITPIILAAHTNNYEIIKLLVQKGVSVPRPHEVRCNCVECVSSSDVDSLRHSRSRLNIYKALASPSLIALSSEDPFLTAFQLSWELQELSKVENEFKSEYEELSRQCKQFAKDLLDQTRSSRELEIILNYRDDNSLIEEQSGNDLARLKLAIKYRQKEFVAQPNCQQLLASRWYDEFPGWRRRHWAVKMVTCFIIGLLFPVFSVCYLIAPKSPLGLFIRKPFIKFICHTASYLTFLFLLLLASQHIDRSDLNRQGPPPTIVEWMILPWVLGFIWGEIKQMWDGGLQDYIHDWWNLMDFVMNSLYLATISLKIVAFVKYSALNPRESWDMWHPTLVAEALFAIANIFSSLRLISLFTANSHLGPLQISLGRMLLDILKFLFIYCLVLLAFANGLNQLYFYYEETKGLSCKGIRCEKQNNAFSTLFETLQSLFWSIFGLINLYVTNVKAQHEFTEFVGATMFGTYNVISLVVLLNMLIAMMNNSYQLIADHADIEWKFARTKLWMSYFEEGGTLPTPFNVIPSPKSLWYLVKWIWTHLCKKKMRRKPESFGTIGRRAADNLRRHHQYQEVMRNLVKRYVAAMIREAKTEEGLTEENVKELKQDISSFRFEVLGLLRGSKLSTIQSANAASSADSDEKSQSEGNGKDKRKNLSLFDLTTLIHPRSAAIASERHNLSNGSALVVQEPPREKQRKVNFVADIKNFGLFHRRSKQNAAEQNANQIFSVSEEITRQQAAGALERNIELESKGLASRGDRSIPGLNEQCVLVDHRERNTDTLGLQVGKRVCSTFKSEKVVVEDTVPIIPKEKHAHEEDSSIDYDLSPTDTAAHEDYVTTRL
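System – HEK293 cells stably co-expressing mouse TRPC4beta and mu-opioid receptor · Signal – Fluo4 calcium-sensitive dye fluorescence, kinetic, 1 Hz baseline · Benchmarks – buffer (low) and maximal DAMGO (high) · Read-out – B score of integrated fluorescence ratio per well · Incubation – dye loading 45 min room temperature, 110 s kinetic read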
TRPC6 act – mouse TRPC6 channel activation | Q61143 | HEK293-TRPC6 membrane potential dye fluorescence; stronger effect = higher value | B-score at 10 µM | 310,000 tested, 0.13% active | AID 2550;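 active = B-score of the integrated fluorescence ratio above library mean plus 3 SD, and starting fluorescence ratio within library mean plus 5 SD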;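 also: higher score means more depolarization so channel activation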
TRPC4 potent – TRPC4 (mouse) allosteric potentiation; HEK293 TRPC4beta/mu-opioid, DAMGO EC20, Fluo-4 Ca2+ flux; stronger effect = higher value; B-score at 10 µM; 310,000 tested, 0.42% active; AID 2227;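 active = B-score of calcium response area above 5 SD of library B-scores, with initial fluorescence ratio within 5 SD of library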
TRPC4 block – TRPC4 (mouse) channel inhibition. Q9QUQ5. HEK293 TRPC4beta/mu-opioid, DAMGO-evoked Fluo4 calcium flux; stronger effect = lower value. B-score at 10 µM. 300,000 tested, 0.39% active. AID 2247;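 active = B-score over 3 SD under the library average, no early fluorescence shift, positive overall ratio signal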
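Test system – stable TRPC4beta/mu-opioid receptor HEK293 cells · Probe or stimulus – DAMGO, a submaximal dose followed by a maximal one · Dosing – one concentration per compound · Signal – Fluo4 calcium fluorescence by kinetic imaging, 5 s 1 Hz baseline · Evaluation – per-well B score of integrated baseline-normalized Fluo4 ratio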
TRPC6 inhibitor – blocks the mouse TRPC6 cation channel; 310,000 tested, 1.1% active; B-score at 10 µM; HEK293-TRPC6, membrane potential dye, ACh-evoked depolarization; stronger effect = lower value; Q61143;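 active = B-score under library mean minus 3 SD, initial fluorescence not abnormally high, positive integrated signal ratio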;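 also: B-score derived from integrated fluorescence ratio over the kinetic read; more negative B-score means stronger inhibition of depolarization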
A number is an active result; 0 = inactive.

SMILES | TRPC4 agonist | TRPC6 act | TRPC4 potent | TRPC4 block | TRPC6 inhibitor
COc1cccc(CNC(=O)CCC2CCCN(c3cc(C)nc(N(C)C)n3)C2)c1 (centres undefined) | 0 | 0 | 0 | -6 | 0
COc1cccc(C(=O)N(C)CC2CCN(CCc3cccc(C(F)(F)F)c3)CC2)c1 | 109 | 0 | 0 | 0 | 0
COCCn1nnnc1C(c1cc2ccc(OC)cc2[nH]c1=O)N1CCN(C2CCCCC2)CC1 (centres undefined) | 136 | 0 | 0 | 0 | 0
COc1cccc(-c2nnn(CC(=O)N(CC(C)C)C3CCS(=O)(=O)C3)n2)c1 (centres undefined) | 0 | 0 | 0 | 0 | 0
COCCn1nnnc1C(c1cccc(OC)c1OC)N1CCN(C2CCCCC2)CC1 (centres undefined) | 0 | 0 | 0 | -6 | 0
Cc1ccc(-c2csc(N(CCCN(C)C)C(=O)c3ccco3)n2)cc1 | 0 | 0 | 0 | -6 | 0
COCCn1c(SCC(=O)Nc2ccccc2OC)nc2c([nH]c3ccccc32)c1=O | 0 | 0 | 0 | -7 | 0
CCCN(CCC)C(=O)Cc1coc2ccc3ccccc3c12 | 0 | 0 | 10 | 0 | 0
O=C(CSc1cccc(C(F)(F)F)c1)Nc1cc(S(=O)(=O)N2CCCC2)ccc1Cl | 0 | 0 | 10 | 0 | 0
OC(CN1CCOCC1)(c1ccccc1)c1ccccn1 (centres undefined) | 0 | 0 | 0 | 0 | 0
Brc1ccccc1OCCCCCN1CCOCC1 | 0 | 0 | 11 | 0 | 0
Cc1ccc(NC(=S)NC(=O)c2sc3ccccc3c2Cl)c(C(=O)O)c1 | 0 | 0 | 0 | -6 | 0
COc1ccccc1C1CCN(c2cc(O)ccc2[N+](=O)[O-])CC1 | 0 | 0 | 13 | -5 | 0
COc1cc(S(=O)(=O)NCc2ccccc2)ccc1Br | 0 | 0 | 0 | 0 | 0
CN(Cc1ccccc1NCC(=O)Nc1ccccc1C#N)C1CCCCC1 | 0 | 0 | 0 | -6 | 0
Cn1c(N2CCN(C(=O)Nc3ccc(F)cc3)CC2)nc2ccccc21 | 88 | 0 | 0 | 0 | 0
CCOc1cccc2sc(N(CCN(CC)CC)C(=O)c3cccc(N4C(=O)CCC4=O)c3)nc12 | 0 | 0 | 0 | 0 | 0
CCCCN(C)CC(O)Cn1cc(/C=C/C(=O)c2cccs2)c2ccccc21 (centres undefined) | 0 | 0 | 0 | 0 | 0
O=C(c1ccc(Br)cc1)N(c1ccccn1)C1CCCCC1 | 0 | 0 | 0 | 0 | 0
CCn1c(SCc2ccccc2)nc2c1c(=O)[nH]c(=O)n2C | 0 | 0 | 0 | 0 | 0
Clc1nc(Nc2ccc(N3CCOCC3)cc2)c2ccccc2n1 | 0 | 0 | 0 | 0 | 0
Cc1ccc(C(=O)O/N=C(\N)Cc2cccs2)c(Cl)c1 | 0 | 0 | 0 | 0 | 0
Cc1cc2oc(C(=O)N(Cc3ccccc3)C3CCS(=O)(=O)C3)cc(=O)c2cc1Cl (centres undefined) | 0 | 0 | 23 | 0 | 0
CCCN(CCC)CCCNS(=O)(=O)c1cc(Br)cc2c1N(C(C)=O)CC2 | 62 | 0 | 0 | 0 | 0
CCOC(=O)c1c(C)n(-c2ccc(C)cc2)c2ccc(OCC(O)CNCC3CCCO3)cc12 (centres undefined) | 0 | 0 | 33 | 0 | 0
SMILES | TRPC4 agonist | TRPC6 act | TRPC4 potent | TRPC4 block | TRPC6 inhibitor
COc1ccc(S(=O)(=O)N2CCC(C(=O)Oc3ccc(C)cc3)CC2)cc1OC | 0 | 0 | 0 | 0 | 0
Cc1cc(C)c(S(=O)(=O)N2CCN(c3ccccc3)CC2)c(C)c1 | 0 | 0 | 0 | 0 | 0
CCn1c(N2CCN(C(=S)Nc3ccc(OC)cc3)CC2)nc2ccccc21 | 52 | 0 | 0 | 0 | 0
CCCn1c(=N)c(C(=O)NCc2ccc3c(c2)OCO3)cc2c(=O)n3cccc(C)c3nc21 | 0 | 0 | 0 | 0 | 0
CCCCNCCOc1ccccc1-c1ccccc1 | 0 | 0 | 0 | -6 | 0
CN(Cc1ccccc1)Cc1nc2c(c(=O)n(C)c(=O)n2C)n1CCCc1ccccc1 | 0 | 0 | 37 | 0 | 0
Cc1cc(C)c(C)c(OCCCN(C)C)c1 | 126 | 0 | 13 | 0 | 0
CC(=O)C1=C(S(=O)(=O)c2ccc(C)cc2)CS(=O)(=O)C1 | 0 | 0 | 0 | -7 | 0
O=C(Cc1ccc(Br)cc1)NC1CCN(Cc2ccccc2)CC1 | 0 | 0 | 12 | 0 | 0
CCn1c(N2CCN(C(=S)NCC(C)C)CC2)nc2ccccc21 | 105 | 0 | 0 | 0 | 0
Cc1c(Cl)cccc1NC(=O)c1ncn[nH]1 | 0 | 0 | 0 | 0 | 0
